Assay results taken from ChEMBL document CHEMBL3808334, “Synthesis and in vitro evaluation of novel triazine analogues as anticancer agents and their interaction studies with bovine serum albumin” (Eur J Med Chem, 2016).

What was measured:
Assay type in all cases: functional
SK-MEL-5 [1] = assay: Growth inhibition of human SK-MEL-5 cells incubated for 48 hrs by sulforhodamine B assay; settings: SK-MEL-5, 48 h
How it was run: (§1)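 Cells were plated at 5,000–40,000 per well according to doubling time and preincubated 24 h at 37 °C in 5% CO2; time-zero plates were then TCA-fixed. Five concentrations (10-fold or ½-log dilutions, DMSO stock) were incubated 48 h. Cells were TCA-fixed, stained with 0.4% SRB and read at 515 nm. GI50 was taken where [(Ti−Tz)/(C−Tz)]×100 = 50.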

NCI-H322M = assay: Growth inhibition of human NCI-H322M cells assessed as cell growth at 10 uM incubated for 48 hrs by sulforhodamine B assay; settings: read-out: Activity
[2] = Growth inhibition of human MOLT4 cells assessed as cell growth at 10^-7 M incubated for 48 hrs by sulforhodamine B assay; settings: MOLT-4, 48 h, read-out: Activity
How it was run: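 Cells plated at 5,000–40,000/well according to doubling time and preincubated 24 h at 37 °C, 5% CO₂, with time-zero plates TCA-fixed. Drugs were kept as DMSO concentrates at 400× the top concentration and diluted in medium with 50 µg/ml gentamicin. Five 10-fold or ½-log dilutions were run for 48 h, followed by SRB staining and A515. Percent growth = (Ti−Tz)/(C−Tz)×100, or (Ti−Tz)/Tz×100 when Ti<Tz.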

[3] = Growth inhibition of human HCT15 cells assessed as cell growth at 10^-6 M incubated for 48 hrs by sulforhodamine B assay; settings: HCT-15, 48 h, read-out: Activity
How it was run: (§2)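 Cells seeded at 5,000–40,000/well according to doubling time and preincubated 24 h at 37 °C, 5% CO2. Time-zero plates were TCA-fixed. DMSO concentrate was diluted in medium with 50 µg/ml gentamicin to give five concentrations (10-fold or ½ log steps), then exposed 48 h. Cells were TCA-fixed, stained with 0.4% SRB and read at 515 nm. Percent growth was taken against time-zero and control; GI50, TGI and LC50 derived.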

SK-MEL-5 [4] = assay: Growth inhibition of human SK-MEL-5 cells assessed as cell growth at 10^-7 M incubated for 48 hrs by sulforhodamine B assay; settings: SK-MEL-5, 48 h, read-out: Activity
NCI-H460 = assay: Growth inhibition of human NCI-H460 cells assessed as cell growth at 10^-7 M incubated for 48 hrs by sulforhodamine B assay; settings: NCI-H460, 48 h, read-out: Activity
MDA-MB-231 = assay: Growth inhibition of human MDA-MB-231 cells assessed as cell growth at 10^-7 M incubated for 48 hrs by sulforhodamine B assay; settings: MDA-MB-231, 48 h, read-out: Activity
NCI-H226 [5] = assay: Growth inhibition of human NCI-H226 cells assessed as cell growth at 10^-7 M incubated for 48 hrs by sulforhodamine B assay; settings: NCI-H226, 48 h, read-out: Activity
[6] = Growth inhibition of human HCT15 cells assessed as cell growth at 10^-5 M incubated for 48 hrs by sulforhodamine B assay; settings: HCT-15, 48 h, read-out: Activity; how it was run: as §2
[7] = Growth inhibition of human BT549 cells assessed as cell growth at 10^-4 M incubated for 48 hrs by sulforhodamine B assay; settings: BT-549, 48 h, read-out: Activity
How it was run: (§3)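 Five-dose assay: five concentrations from 10-fold or ½-log serial dilutions. Cells are plated at 5,000–40,000 per well according to doubling time, grown 24 h, then exposed 48 h at 37 °C, 5% CO₂. Fixed with cold 50% TCA (final addition) for 60 min at 4 °C and stained with 0.4% SRB in 1% acetic acid. Bound dye is solubilized in 10 mM Tris base and read at 515 nm. GI₅₀ is where [(Ti−Tz)/(C−Tz)]×100 = 50, with a time-zero plate as Tz.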

[8] = Growth inhibition of human PC3 cells incubated for 48 hrs by sulforhodamine B assay; settings: PC-3, 48 h; how it was run: as §1
NCI-H226 [9] = assay: Growth inhibition of human NCI-H226 cells assessed as cell growth at 10^-4 M incubated for 48 hrs by sulforhodamine B assay; settings: NCI-H226, 48 h, read-out: Activity
[10] = Growth inhibition of human OVCAR4 cells assessed as cell growth at 10 uM incubated for 48 hrs by sulforhodamine B assay; settings: OVCAR-4, 48 h, read-out: Activity
NCI/ADR-RES = assay: Growth inhibition of human NCI/ADR-RES cells assessed as cell growth at 10^-7 M incubated for 48 hrs by sulforhodamine B assay; settings: read-out: Activity
[11] = Growth inhibition of human SF295 cells incubated for 48 hrs by sulforhodamine B assay; settings: SF-295, 48 h; how it was run: as §1
SK-MEL-28 = assay: Growth inhibition of human SK-MEL-28 cells assessed as cell growth at 10 uM incubated for 48 hrs by sulforhodamine B assay; settings: SK-MEL-28, 48 h, read-out: Activity
[12] = Growth inhibition of human SNB19 cells assessed as cell growth at 10^-5 M incubated for 48 hrs by sulforhodamine B assay; settings: SNB-19, 48 h, read-out: Activity
[13] = Growth inhibition of human COLO205 cells assessed as cell growth at 10^-4 M incubated for 48 hrs by sulforhodamine B assay; settings: COLO 205, 48 h, read-out: Activity; how it was run: as §2
[14] = Growth inhibition of human SF539 cells assessed as cell growth at 10^-4 M incubated for 48 hrs by sulforhodamine B assay; settings: SF-539, 48 h, read-out: Activity
M14 = assay: Growth inhibition of human M14 cells incubated for 48 hrs by sulforhodamine B assay; settings: M14, 48 h; how it was run: as §1
786-0 = assay: Growth inhibition of human 786-0 cells assessed as cell growth at 10^-5 M incubated for 48 hrs by sulforhodamine B assay; settings: 786-0, 48 h, read-out: Activity; how it was run: as §3
[15] = Growth inhibition of human RPMI8226 cells incubated for 48 hrs by sulforhodamine B assay; settings: RPMI-8226, 48 h; how it was run: as §1
SK-MEL-2 = assay: Growth inhibition of human SK-MEL-2 cells assessed as cell growth at 10^-6 M incubated for 48 hrs by sulforhodamine B assay; settings: SK-MEL-2, 48 h, read-out: Activity
[16] = read-out: LC50 (the source's name)
[17] = read-out: pLC50 (the source's name) (converted)

c1ccc(-c2nc(Nc3ccc(-c4nc5ccccc5[nH]4)cc3)nc(N3CCOCC3)n2)cc1
GI50 (SK-MEL-5 [1]; read-out: GI50): 1690 nM
CC50 (SK-MEL-5 [1]; [16]): 5900 nM
TGI (SK-MEL-5 [1]; read-out: TGI): 3150 nM
GI50 (SK-MEL-5 [1]; read-out: pGI50 (converted)): 1700 nM
CC50 (SK-MEL-5 [1]; [17]): 5890 nM
TGI (SK-MEL-5 [1]; read-out: pTGI (converted)): 3160 nM
growth at 10 µM (NCI-H322M): -0.47%
growth at 0.1 µM [2]: 79%
growth at 1 µM [3]: 13%
growth at 0.1 µM (SK-MEL-5 [4]): 104%
growth at 0.1 µM (NCI-H460): 103%
growth at 0.1 µM (MDA-MB-231): 86%
growth at 0.1 µM (NCI-H226 [5]): 120%
growth at 10 µM [6]: -58%
growth at 100 µM [7]: -80%
GI50 ([8]; read-out: GI50): 1800 nM
CC50 [8, 16]: 7370 nM
TGI ([8]; read-out: TGI): 3640 nM
GI50 ([8]; read-out: pGI50 (converted)): 1820 nM
CC50 [8, 17]: 7410 nM
TGI ([8]; read-out: pTGI (converted)): 3630 nM
growth at 100 µM (NCI-H226 [9]): -59%
growth at 10 µM [10]: -47.2%
growth at 0.1 µM (NCI/ADR-RES): 95%
GI50 ([11]; read-out: GI50): 1250 nM
CC50 [11, 16]: 6470 nM
TGI ([11]; read-out: TGI): 2840 nM
GI50 ([11]; read-out: pGI50 (converted)): 1260 nM
CC50 [11, 17]: 6460 nM
TGI ([11]; read-out: pTGI (converted)): 2820 nM
growth at 10 µM (SK-MEL-28): -82.8%
growth at 10 µM [12]: -53%
growth at 100 µM [13]: -74%
growth at 100 µM [14]: -90%
GI50 (M14; read-out: GI50): 1340 nM
CC50 (M14; [16]): 6300 nM
TGI (M14; read-out: TGI): 2900 nM
GI50 (M14; read-out: pGI50 (converted)): 1350 nM
CC50 (M14; [17]): 6310 nM
TGI (M14; read-out: pTGI (converted)): 2880 nM
growth at 10 µM (786-0): -88%
GI50 ([15]; read-out: GI50): 1110 nM
CC50 [15, 16]: > 100000 nM
TGI ([15]; read-out: TGI): 4230 nM
GI50 ([15]; read-out: pGI50 (converted)): 1120 nM
CC50 [15, 17]: > 100000 nM
TGI ([15]; read-out: pTGI (converted)): 4270 nM
growth at 1 µM (SK-MEL-2): 106%

Clc1ccc(-c2nc(Nc3ccc(-c4nc5ccccc5[nH]4)cc3)nc(N3CCOCC3)n2)cc1
GI50 (SK-MEL-5 [1]; read-out: GI50): 1690 nM
CC50 (SK-MEL-5 [1]; [16]): 5790 nM
TGI (SK-MEL-5 [1]; read-out: TGI): 3130 nM
GI50 (SK-MEL-5 [1]; read-out: pGI50 (converted)): 1700 nM
CC50 (SK-MEL-5 [1]; [17]): 5750 nM
TGI (SK-MEL-5 [1]; read-out: pTGI (converted)): 3160 nM
growth at 10 µM (NCI-H322M): -92.8%
growth at 0.1 µM [2]: 90%
growth at 1 µM [3]: -57%
growth at 0.1 µM (SK-MEL-5 [4]): 102%
growth at 0.1 µM (NCI-H460): 100%
growth at 0.1 µM (MDA-MB-231): 92%
growth at 0.1 µM (NCI-H226 [5]): 106%
growth at 10 µM [6]: -76%
growth at 100 µM [7]: -13%
GI50 ([8]; read-out: GI50): 376 nM
TGI ([8]; read-out: TGI): 1330 nM
GI50 ([8]; read-out: pGI50 (converted)): 380 nM
TGI ([8]; read-out: pTGI (converted)): 1320 nM
growth at 100 µM (NCI-H226 [9]): -25%
growth at 10 µM [10]: -73.9%
growth at 0.1 µM (NCI/ADR-RES): 101%
GI50 ([11]; read-out: GI50): 1470 nM
TGI ([11]; read-out: TGI): 2990 nM
GI50 ([11]; read-out: pGI50 (converted)): 1480 nM
TGI ([11]; read-out: pTGI (converted)): 3020 nM
growth at 10 µM (SK-MEL-28): -84.7%
growth at 10 µM [12]: -70%
growth at 100 µM [13]: -44%
growth at 100 µM [14]: -38%
GI50 (M14; read-out: GI50): 370 nM
TGI (M14; read-out: TGI): 1480 nM
GI50 (M14; read-out: pGI50 (converted)): 372 nM
TGI (M14; read-out: pTGI (converted)): 1480 nM
growth at 10 µM (786-0): -87%
GI50 ([15]; read-out: GI50): 257 nM
TGI ([15]; read-out: TGI): 682 nM
GI50 ([15]; read-out: pGI50 (converted)): 257 nM
TGI ([15]; read-out: pTGI (converted)): 676 nM
growth at 1 µM (SK-MEL-2): 97%
